The values below come from article PMC3746791 (International Journal of Nanomedicine, 2013).

The subject of series [1] is HepG2 cells. It counts as cell-based, human. Conditions: 2 hours, DOX equivalent 30 μg/mL. An outline of the steps: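 HepG2 cells in DMEM/10% FBS, 37°C, […], exposed 2 h at 37°C to free or liposomal drug at 30 μg/mL DOX equivalent. Confocal: 7 × 10^4 cells/well on cover glass, 50% confluence, PBS-washed, paraformaldehyde-fixed, Triton-permeabilised, DAPI-stained, ex/em 488/560 nm. Flow: 80% confluence, ex 488/em 575 nm, drug-free cells as reference, n = 3. Competition: 100 mM Gal stock added before liposomes.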

Series [2] is described as follows: Pharmacokinetic studies in rats. It counts as in vivo, Sprague Dawley rats. Conditions: at 4 hours postinjection, DOX equivalent dose 10 mg/kg. An outline of the steps: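 Sprague Dawley rats, 5 per group, given 10 mg/kg DOX equivalent. Jugular blood drawn 10 min to 8 h, plasma spun off immediately. Salicylic acid internal standard added, then perchloric acid precipitation. Supernatant run on C18 HPLC in NH4H2PO4 (0.01 mol/L)-acetonitrile-acetic acid (76:24:0.4) at 1.0 mL/min, 233 nm, 40°C. Two-compartment pharmacokinetic modelling.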

Series [3] can be described thus: In vivo biodistribution study. Set-up: species or system Kunming mice. Conditions: mice, intravenous, DOX equivalent 5 mg/kg; heart, spleen, lung, kidney.

In the case of `COc1cccc2c1C(=O)c1c(O)c3c(c(O)c1C2=O)C[C@@](O)(C(=O)CO)C[C@@H]3O[C@H]1C[C@H](N)[C@H](O)[C@H](C)O1` [Free DOX, doxorubicin], the “Cellular uptake of DOX (fluorescence)” value in series [1] is “most intense intracellular fluorescence”. Besides, the “Plasma concentration of DOX” value in series [2] was determined as 0.18 µg/mL. For the same molecule, the “DOX fluorescence in other organs” value in series [3] is “fluorescence was also observed in the heart, spleen, and kidney”.
